{"source": "ChEMBL document CHEMBL1933044", "key": {"[1]": {"test_system": "Matrix protein 2 (Influenza A virus), P06821 [withheld]", "assay": "Inhibition of Influenza A virus (A/Puerto Rico/8/1934(H1N1)) M2 channel S31N mutant expressed in Xenopus oocytes at 100 uM by two-electrode voltage clamp assay", "assay_type": "cell-based", "details": "Oocyte", "procedure,_shortened": "(§1)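 Influenza A/Udorn/72 M2 cDNA, wild type or S31N or V27A mutant made by site-directed mutagenesis, expressed from mRNA microinjected into Xenopus oocytes. Two-electrode voltage clamp recording was done 48–72 h after injection. Compound was applied at pH 5.5 for 2 min once inward current peaked. Residual current was compared with current before application.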"}, "[2]": {"test_system": "Matrix protein 2 (Influenza A virus), P06821 [V27A]", "assay": "Inhibition of Influenza A virus (A/Puerto Rico/8/1934(H1N1)) M2 channel V27A mutant expressed in Xenopus oocytes at 100 uM by two-electrode voltage clamp assay", "assay_type": "cell-based", "details": "Oocyte", "procedure,_shortened": "as §1"}}, "note": "The source made the active and inactive calls. The rule behind the calls is not given here."}
{"molecule": "CC12CC3CC(NCc4ccccc4)(CC(C1)c1ccccc13)C2", "values": [{"measurement": "inhibition", "setting": "[1]", "result": "inactive"}, {"measurement": "inhibition", "setting": "[2]", "result": "inactive"}]}
{"molecule": "CC12CC3CC(N)(CC(C1)c1ccccc13)C2", "values": [{"measurement": "inhibition", "setting": "[1]", "result": "inactive"}, {"measurement": "inhibition", "setting": "[2]", "result": "inactive"}]}
{"molecule": "CN(C)C12CC3CC(C)(CC(C1)c1ccccc13)C2", "values": [{"measurement": "inhibition", "setting": "[1]", "result": "inactive"}, {"measurement": "inhibition", "setting": "[2]", "result": "inactive"}]}
